# NPY1 pot ag: potentiators or agonists of human neuropeptide Y receptor Y1. NPY-Y1 expressing cells, potentiator/agonist activation. activation, % at 3.6 µM. 220,000 tested, 0.37% active. AID 1304; in the data active = activation above about 33%, passing the limit was not always enough;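 also: cells stimulated with NPY at EC10 then isoproterenol at EC100; 0% = low agonist plus stimulus and 100% = saturating agonist plus stimulus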
# Target sequence (P25929 whole entry, looked up): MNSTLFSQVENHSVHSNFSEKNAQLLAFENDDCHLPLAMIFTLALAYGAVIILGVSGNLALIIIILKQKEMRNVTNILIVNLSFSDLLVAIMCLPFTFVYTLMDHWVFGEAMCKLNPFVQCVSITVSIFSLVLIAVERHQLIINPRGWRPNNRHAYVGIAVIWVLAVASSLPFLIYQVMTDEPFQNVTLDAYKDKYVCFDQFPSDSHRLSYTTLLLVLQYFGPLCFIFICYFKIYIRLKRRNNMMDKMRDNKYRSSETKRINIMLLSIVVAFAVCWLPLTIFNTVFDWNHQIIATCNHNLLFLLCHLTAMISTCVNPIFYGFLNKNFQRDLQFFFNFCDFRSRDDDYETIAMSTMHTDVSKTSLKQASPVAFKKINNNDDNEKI
# NPY Y2 blocker: blocks the human neuropeptide Y Y2 receptor; 140,000 tested, 0.99% active; inhibition, % at 2.7 µM; NPY-Y2 expressing cells, antagonist mode; P49146; AID 793; in the data active = inhibition above about 17%;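 also: 0% = vehicle with agonist challenge and 100% = reference antagonist with challenge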
# bCat nuc transl: alters nuclear translocation of beta-catenin in HeLa cells; 190,000 tested, 0.3% active; immunofluorescence imaging; nuclear translocation activity, % at 5 µM;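 active = nuclear translocation activity above 50% at 5 µM, with a well cell count of 50 or more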;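 also: per-cell ratio of nuclear to cytoplasmic median beta-catenin stain intensity; plate controls were DMSO negative control for no effect and GSK-3 inhibitor IX positive control for full effect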
#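 Test system: human HeLa cells, native beta-catenin. Compound dosing: 5 µM primary single dose, 0.1% DMSO, 0.02–20 µM confirmation series. Incubation: compound exposure 24 h at 37°C. Detection: beta-catenin immunostaining with DAPI counterstain, 20x imaging, 6 fields/well. Read-out basis: Nuclear/cytoplasmic beta-catenin signal ratio, % activation.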
# NPY2 pot ag: potentiators or agonists of human neuropeptide Y receptor Y2; cells expressing NPY-Y2, potentiator/agonist read-out; activation, % at 3.6 µM; 220,000 tested, 0.45% active; in the data active = activation above about 27%;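 also: cells stimulated with NPY near EC25 plus isoproterenol at EC100; 0% = vehicle plus submaximal agonist and 100% = vehicle plus saturating agonist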
# MT stabilizer: microtubule stabilization, imaging screen; HeLa tubulin immunostaining HCS, 24 h; share of cells brighter than vehicle mean+2SD; % tubulin-high responders, % at 10 µM; 200,000 tested, 0.83% active; AID 2205;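 active = plate Z-score above 3 for both tubulin-high and condensed-nucleus cell shares, with cell loss under 80%, at 10 µM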;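 also: anti alpha tubulin signal scored within the nucleus-defined area of each cell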
# NPY-Y1 antag: blocks the human neuropeptide Y Y1 receptor. AID 1040. HEK293-CNG Y1 cells, membrane potential fluorescence; NPY at EC95, then isoproterenol. inhibition, % at 3.6 µM. P25929. 200,000 tested, 1% active;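 active = inhibition above the campaign mean inhibition of all tested compounds plus 3 SD, cut at about 20% in these data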;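 also: 0% = DMSO wells given NPY plus isoproterenol and 100% = isoproterenol alone without NPY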
#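 Assay system: HEK293 Y1/CNG channel cell line; Doses: single compound dose of 3.6 µM, 0.4% DMSO; Timing: dye 3 h, compound 60 min room temperature, stimulation 45 min; Technique: Membrane-potential fluorescent dye readout; Measure: % inhibition of NPY effect.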
# An asterisk follows results filed as active; / = no result shown. Rows were chosen to be rich in hits. Some 2.6% of all compounds tested hit in one or more screens of this group.
SMILES,NPY1 pot ag,NPY Y2 blocker,bCat nuc transl,NPY2 pot ag,MT stabilizer,NPY-Y1 antag
O=C1NCCCC1C(=O)N/N=C/c1cccc(Cl)c1 (centres undefined),20,/,-5,4,/,/
S=c1[nH]nc(-c2cc(-c3ccco3)[nH]n2)n1-c1ccccc1Cl,7,17,-2,1,3,0
N#Cc1nc(COc2ccc(F)cc2)oc1N1CCCC1,-4,4,-1,-11,2,10
CC1(C)Cc2c(sc3ncnc(NNC(=S)NCc4ccccc4)c23)CO1,-4,6,0,5,29*,6
CCN(CC)CCCNC1=C(Cl)C(=O)c2ccccc2C1=O,6,/,1,-9,43*,-3
CCOC(=O)C1CCN(C(=O)C(C)c2ccc([N+](=O)[O-])cc2)CC1 (centres undefined),-1,/,0,8,2,5
CCOc1ccc(/C=N/NC(=O)c2c(C)n(C)c3ccc(OC)cc23)cc1,-12,2,2,-9,17*,0
COc1ccccc1-c1nnc2sc(-c3ccc(N(C)C)cc3)nn12,-20,8,74*,-18,8,9
O=c1[nH]c(CN2CCN(c3ccc(O)cc3)CC2)nc2scc(-c3ccc(Cl)cc3)c12,23,/,7,2,21*,-2
COc1cc(CNc2ccc(C)c(C)c2)cc(OC)c1OC,-13,0,107*,-5,31,-3
CC1(C)Cc2nc3sc4c(=O)n(CC(=O)NCc5ccccc5)cnc4c3cc2CO1,21,3,/,-2,34*,-3
COc1ccc(CNC(=O)C2CC(c3ccc(OC)cc3)=NO2)cc1 (centres undefined),-21,4,0,-11,5,14
COc1cccc(C(=O)Nc2sc3c(c2C#N)CCN(C(C)=O)C3)c1,0,/,53*,-7,28*,7
COc1cc(S(=O)(=O)N(Cc2ccccc2)Cc2ccccn2)ccc1-n1cnnn1,-13,0,-4,-13,3,4
CC(NC(=O)CN1C(=O)NC(Cc2ccccc2)(Cc2ccccc2)C1=O)C12CC3CC(CC(C3)C1)C2 (centres undefined),-127,161*,/,-90,2,130*
CC(C)Cn1c(N)c(C(=O)CSc2ncnc3sc4c(c23)CCCC4)c(=O)n(C)c1=O,3,2,0,-2,8,3
COc1ccc(C)cc1NC(=O)C(NCC1CCCO1)c1ccccc1 (centres undefined),18,4,6,9,3,11
CCCCNc1cc(=O)oc2ccccc12,-5,1,-2,9,2,-2
O=C(N/N=C/c1ccco1)c1cc(-c2cccc(Br)c2)nc2ccccc12,4,3,/,8,2,8
Cc1c(NC(=O)c2cccs2)cccc1-c1nc2ccccc2s1,46*,6,-1,27*,6,-3
COc1ccc(CCN2C(=O)c3[nH]nc(-c4ccccc4O)c3C2c2cccc(Cl)c2)cc1 (centres undefined),-16,3,3,-20,20*,4
CC(NCCC(Cc1ccccc1)c1ccco1)c1ccccc1 (centres undefined),27,/,-1,-16,/,/
O=C(NCCc1ccccn1)C1CCN(S(=O)(=O)c2ccc3ccccc3c2)CC1,-7,/,0,-1,3,3
CCC1=C(OC(=O)N(CC)CC)N2C(=O)OC(=NCCc3c[nH]c4ccccc34)[C@]2(Cc2ccccc2)[C@H]2C1=CC[C@H]1C(=O)NC(=O)[C@H]12,/,/,-1,/,/,/
CC(/C=N/NC(=O)c1cc(-c2ccncc2)nc2ccccc12)=C\c1ccco1,-10,7,49,-3,16*,10
SMILES,NPY1 pot ag,NPY Y2 blocker,bCat nuc transl,NPY2 pot ag,MT stabilizer,NPY-Y1 antag
CCN(CC)c1ccc(-c2nn3c(-c4n[nH]c5c4CCC5)nnc3s2)cc1,-41,5,65*,-20,23*,11
COc1cc(C2=NOC(C(=O)NCc3ccco3)C2)cc(OC)c1OC (centres undefined),12,2,60*,-8,23*,0
O=C1NC(=Nc2ccccc2)S/C1=C\C=C\c1ccco1,8,3,4,-3,17*,5
O=C(Nc1nc2ccc(C(=O)N3CCCCC3)cc2s1)C1CCCCC1,5,/,1,-6,16*,7
Nc1nn(-c2ccccc2)c(N)c1N=Nc1cccc(F)c1,11,/,58*,6,/,/
COC(=O)CN1C(c2ccc(Cl)cc2)=Nc2ccc(Cl)cc2C1c1ccccc1 (centres undefined),-24,19*,-1,-5,4,27*
C=CCc1ccc(OCC(O)CN2CCCCC2)c(OC)c1 (centres undefined),-3,3,-1,-2,1,3
O=C(Nc1nccs1)c1cn(-c2ccccc2)nc1-c1ccccc1,-1,-1,/,-4,34*,0
Clc1nc(CN2CCCCC2)nc2sc3c(c12)CCC3,-6,/,-3,0,3,-4
COc1ccc(NC(=O)Cn2nnc(-c3ccccc3NC(=O)c3cccs3)n2)cc1,2,5,-1,-2,19*,0
Clc1ccc2nc3c4ccccc4cnn3c2c1,-2,/,0,5,17*,6
COc1ccc(COc2ccsc2C(=O)Nc2ccc(Cl)cc2)cc1,-65,13,-1,-10,1,11
Cc1ccccc1/C=c1\s/c(=C\C(=O)C(C)(C)C)[nH]c1=O,-7,24*,3,-21,30,22*
CCc1ccc(CCC(=O)Nc2sc3c(c2C#N)CCCC3)o1,-37,10,64*,-27,17*,8
COc1ccnc(Oc2ccccc2)c1C(N)=O,10,/,-2,3,4,6
COc1ccc(NC(=O)Cn2nnc(-c3ccccc3NS(=O)(=O)c3ccc(OC)cc3)n2)cc1,-23,0,/,21,6,0
CCOC(=O)N1CCc2c(sc3c2C(=O)NC(c2ccccc2)N3)C1 (centres undefined),-11,4,134*,12,22*,-9
CCOc1ccc(C2=Nc3ccccc3C(c3ccc(N4CCOCC4)cc3)=NN2)cc1,2,1,/,-9,35*,1
CC(C)(C)c1ccc(-n2nc(C(N)=O)c(O)cc2=O)cc1,-3,/,-2,3,2,6
CC1Cc2ccccc2N1C(=O)COC(=O)CCc1nc2ccccc2c(=O)[nH]1 (centres undefined),-2,/,-1,-10,3,-2
Cc1cc(Br)ccc1NC(=O)c1ccccc1-c1ccccc1,-49,11,-1,-9,6,13
COc1ccccc1NC(=O)Cn1nnc(-c2ccccc2NC(=O)c2cc3ccccc3oc2=O)n1,0,1,0,-8,2,-2

# Compound activity from PubChem BioAssay.
